Activity calls are given as the source filed them. No cut-off for these calls is given here.
Key:
[1] = Antiplatelet aggregation activity against 0.1 U/mL thrombin-induced rabbit platelet assessed as platelet aggregation at 100 uM relative to control; type: functional, Oryctolagus cuniculus
Procedure, shortened: (§1)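 Platelets were preincubated with test sample or vehicle (0.5% DMSO) at 37 °C for 1 min. Aggregation was then triggered with arachidonic acid (100 µM), collagen (10 µg/mL), thrombin (0.1 U/mL) or PAF (2 ng/mL). Results are given as percent aggregation, mean ± SD, with significance at p < 0.05 and p < 0.01.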

[2] = Antiplatelet aggregation activity against 10 ug/mL collagen-induced rabbit platelet assessed as platelet aggregation at 100 uM relative to control; type: functional, Oryctolagus cuniculus; procedure, shortened: as §1
[3] = Antiplatelet aggregation activity against 2 ng/mL platelet activating factor-induced rabbit platelet assessed as platelet aggregation at 100 uM relative to control; type: functional, Oryctolagus cuniculus; procedure, shortened: as §1
[4] = Antiplatelet aggregation activity against 100 uM arachidonic acid-induced rabbit platelet assessed as platelet aggregation at 100 uM relative to control; type: functional, Oryctolagus cuniculus; procedure, shortened: as §1
Platelet [5] = assay: Stimulation of rabbit platelet aggregation at 30.9 +/- 6.0 ug/mL; type: functional, cell-based; details: Oryctolagus cuniculus
[6] = Antiplatelet aggregation activity against 10 ug/mL collagen-induced rabbit platelet assessed as platelet aggregation at 150 uM relative to control; type: functional, Oryctolagus cuniculus; procedure, shortened: as §1
[7] = Antiplatelet aggregation activity against 0.1 U/mL thrombin-induced rabbit platelet assessed as platelet aggregation at 150 uM relative to control; type: functional, Oryctolagus cuniculus; procedure, shortened: as §1
[8] = Antiplatelet aggregation activity against 100 uM arachidonic acid-induced rabbit platelet assessed as platelet aggregation at 150 uM relative to control; type: functional, Oryctolagus cuniculus; procedure, shortened: as §1
[9] = Antiplatelet aggregation activity against 2 ng/mL platelet activating factor-induced rabbit platelet assessed as platelet aggregation at 150 uM relative to control; type: functional, Oryctolagus cuniculus; procedure, shortened: as §1
Platelet [10] = assay: Stimulation of rabbit platelet aggregation at 28.4 +/- 4.8 ug/mL; type: functional, cell-based; details: Oryctolagus cuniculus

Structure (SMILES) | Activity [1] [%] | Activity [2] [%] | Activity [3] [%] | Activity [4] [%] | Activity (Platelet [5]) | Activity [6] [%] | Activity [7] [%] | Activity [8] [%] | Activity [9] [%] | Activity (Platelet [10])
CC(C)[C@@H]1C[C@@H](O)[C@H]2[C@@]1(CO)CC[C@@]1(C)[C@H]3C(=CC[C@]21C)[C@@]1(C)CC[C@H](O)C(C)(C)[C@@H]1C[C@@H]3O [RUBIARBONOL A] | 90.7 | 89.6 | 91.3 | 83.8 | Active | – | – | – | – | –
CC(C)[C@@H]1C[C@@H](O)[C@H]2[C@@]1(C)CC[C@@]1(C)[C@H]3C(=CC[C@]21C)[C@@]1(C)CC[C@H](O)C(C)(C)[C@@H]1C[C@@H]3O [RUBIARBONOL B] | – | 82.2 | – | – | – | 79.8 | 89.6 | 80.4 | 90.4 | –
CC(=O)O[C@@H]1C[C@@H](C(C)C)[C@]2(CO)CC[C@@]3(C)[C@H]4C(=CC[C@]3(C)[C@@H]12)[C@@]1(C)CCC(=O)C(C)(C)[C@@H]1C[C@@H]4O [RUBIARBONONE A] | 91.1 | 88.1 | 90.3 | 85.4 | – | – | – | – | – | Active
